Hits are enriched below; roughly 2.2% of the tested compounds scored in any of these assays.
NS3 helicase inh: HCV NS3 helicase inhibition. NS3 helicase DNA unwinding, Cy5 molecular beacon fluorescence. inhibition, % at 10.9 µM. 290,000 compounds, 0.56% hits. AID 1800;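 active means inhibition above the mean of all tested compounds plus 3 SD, set per campaign, cut at about 35% in these data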;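 further: 0% = DMSO wells and 100% = thioflavine S control wells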
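Measured by: Cy5 fluorescence, 0 and 60 min reads / Assay system: NS3 helicase fragment of HCV / Control set: low DMSO, high thioflavine S at 110 µM / Times: 1 h reaction at 25 °C, ATP-initiated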
DNA FID counter: displaces DNA intercalator in HCV helicase counter-screen | DNA fluorescent intercalator displacement, fluorescence | inhibition, % at 7.9 µM | 290,000 compounds, 0.17% hits | AID 1845; in the data active means inhibition above about 37%;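 further: 0% = vehicle and 100% = reference compound; higher means more ethidium bromide displaced from hairpin DNA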
DAGLB inhibitor: blocks human DAGLB lipase activity. Q8NCG7. HEK293T DAGLB membrane lysate, EnzChek fluorogenic substrate. inhibition, % at 5.17 µM. 340,000 compounds, 0.059% hits; in the data active means inhibition above about 34%;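 further: 0% = enzyme with vehicle and 100% = wells lacking enzyme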
GPR7 antag: antagonists of human GPR7 (neuropeptides B/W receptor 1); GPR7-expressing cells, fluorescence antagonist assay; inhibition, % at 4.4 µM; 290,000 compounds, 1.1% hits; in the data active means inhibition above about 16%, passing the limit was not always enough;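 further: cells stimulated with the agonist NPW; 0% = agonist with vehicle and 100% = vehicle without agonist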
Target sequence (P48145 whole entry, looked up): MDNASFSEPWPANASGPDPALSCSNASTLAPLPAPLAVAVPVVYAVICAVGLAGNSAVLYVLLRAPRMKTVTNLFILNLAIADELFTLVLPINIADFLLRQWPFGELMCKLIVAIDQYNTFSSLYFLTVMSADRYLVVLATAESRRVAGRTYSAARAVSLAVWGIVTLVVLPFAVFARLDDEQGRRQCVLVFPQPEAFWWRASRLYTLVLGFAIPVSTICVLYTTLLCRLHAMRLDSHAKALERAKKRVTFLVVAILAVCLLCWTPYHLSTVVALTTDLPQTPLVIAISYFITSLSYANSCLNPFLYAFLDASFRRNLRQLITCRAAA
HCV core dimer: blocks dimerization of HCV core protein; inhibition, % at 5 µM; 300,000 compounds, 0.33% hits; TR-FRET GST/Flag-core106 dimerization, 1536-well;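 active means inhibition above the mean of all tested compounds plus 3 SD, set per screening campaign, cut at about 45% in these data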
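Assay system: GST-tagged and Flag-tagged HCV core protein residues 1-106 / Times: compound-protein-antibody incubation 4 h at 22.5 °C / Signal: time-resolved FRET, ex 340 nm, em 617 and 671 nm / Evaluation: % inhibition based on acceptor/donor emission ratio / Benchmarks: wells lacking GST-core106 and wells with excess unlabelled core106 / Repeats: singlicate, one well per compound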
GRK2 inh: inhibitors of human GRK2 displacing RNA aptamer; AID 488847; P25098; inhibition of aptamer binding, % at 10 µM; 330,000 compounds, 0.59% hits; bead flow cytometry, FAM-aptamer displacement from GRK2;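 active means inhibition of aptamer binding above 40%, roughly 3 SD of noise, on plates passing a quality check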;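 further: median bead fluorescence of bound FAM aptamer so fluorescent compounds give negative values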
GPR7 antag cf: confirmation of human GPR7 antagonists; AID 1952; inhibition, % at 4.4 µM; GPR7-expressing cells, calcium fluorescence antagonist mode; 2,400 compounds, 52% hits; shares compounds with GPR7 antag; in the data active means inhibition above about 24%;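 further: stimulated with the GPR7 agonist NPW; 0% = agonist plus vehicle and 100% = vehicle alone without agonist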
MCHR1 antagonist: MCHR1 (human) antagonism in GPR7 counter-screen | shares compounds with GPR7 antag | MCHR1-expressing cells, fluorescence antagonist assay | inhibition, % at 4.4 µM | 2,400 compounds, 62% hits; in the data active means inhibition above about 22%;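 further: 0% = vehicle with agonist and 100% = vehicle without agonist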
Starred values were filed as active, the others as inactive; . = no result shown.

SMILES	NS3 helicase inh	DNA FID counter	DAGLB inhibitor	GPR7 antag	HCV core dimer	GRK2 inh	GPR7 antag cf	MCHR1 antagonist
O=C(OC1CCN(c2ccc([N+](=O)[O-])cc2)CC1)c1ccccc1	0	1	1	29*	11	0	47*	68*
COc1ccc(NC(=O)C(OC)c2ccccc2)cc1Cl (centres undefined)	-2	-7	1	-5	-3	0	.	.
CCS(=O)(=O)c1ncc(Cl)c(C(=O)Nc2ccc(S(=O)(=O)N3CCCC(C)C3)cc2)n1 (centres undefined)	-30	-38	4	59*	13	0	86*	97*
CCCCCCCCCCOC(=O)Cn1c(COc2ccccc2C)[n+](C)c2ccccc21	-40	27	5	28*	-9	0	83*	88*
CCCOc1ccc(-c2csc(N)n2)cc1[N+](=O)[O-]	0	5	3	27*	3	3	13	26*
O=C(CN1C(=O)C2C3C=CC(C3)C2C1=O)NC1CCCc2ccccc21 (centres undefined)	0	-4	1	30*	-4	0	-1	6
CN1/C(=C\C=C2/C(=O)Oc3ccccc3C2=O)C(C)(C)c2ccccc21	-6	-25	.	51*	-8	0	76*	88*
O=C1NC(Cc2ccc(O)cc2)c2nc3ccccc3c(=O)n2-c2ncccc21 (centres undefined)	.	.	2	.	.	.	.	.
Cc1ncc(CO)c(CNc2ccc(Oc3ccccc3)cc2)c1O	-14	-6	-2	-10	.	0	.	.
O=C(O)c1cccc(N2C(=O)c3cc4cccc(Br)c4cc3C2=O)c1	14	-14	-1	38*	-8	6	0	11
Cc1cc(C(=O)NNS(=O)(=O)c2cc(C(=O)O)ccc2Cl)c(C)n1-c1ccccc1	.	.	-1	.	.	8	.	.
COC(=O)[C@@]1(Cc2ccc(F)cc2)[C@H]2c3cc(C(=O)N4CCCC4)n(Cc4ccc(C(F)(F)F)nc4)c3C[C@H]2CN1C(=O)c1ccccc1	3	-34	.	29*	11	1	39*	22*
Cc1cc2ncc(-c3ccccc3)nc2cc1C	-14	-17	-4	7	9	1	.	.
C#CCOCCOCCOCCNc1nc(N2CCN(C(=O)[C@H]([C@@H](C)CC)n3cc(CCCN=C(N)N)nn3)CC2)nc(N2CCN(C(=O)[C@H](C)n3cc(CCCN=C(N)N)nn3)CC2)n1	-83	33	.	-7	-4	.	.	.
CCCCN(C(=O)c1cccc(-n2cccc2)c1)c1c(N)n(CCCC)c(=O)[nH]c1=O	.	.	2	.	34	13	.	.
c1ccc(CCNc2ccnc3cc4ccccc4cc23)cc1	-68	20	4	37*	.	.	45*	75*
COc1cc(NC(=O)COc2cc(O)c3c(c2)OC(C)(C)CC3=O)cc(OC)c1OC	-10	-41	-3	34*	1	0	51*	79*
Cc1cccc(C(=O)N2CCCC(N3CCN(Cc4ccc5c(c4)OCO5)CC3)C2)n1 (centres undefined)	32	4	-2	27*	-12	2	-11	2
CNC(=O)c1ccc(NC(=O)Cc2ccc(S(=O)(=O)N3CCOCC3)s2)cc1	.	.	2	.	-2	0	.	.
CCC1CCCCN1C(=O)c1cc(S(=O)(=O)N2CCOCC2)ccc1C (centres undefined)	.	.	-3	.	.	3	.	.
CCN1CCN(C(=O)c2ccc3c(c2)N(Cc2ccc(C)cc2)CCS3)CC1	-47	7	4	.	0	0	.	12
CC(NCc1ccc(-c2ccccc2)cc1)C(O)c1ccccc1 (centres undefined)	-69	32	-5	31*	-9	0	25*	51*
COc1cc(C(=O)N/N=C/c2coc3ccc(Cl)cc3c2=O)ccc1O	31	2	0	31*	0	12	-7	-1
CCOC(=O)C1CCN(C(=O)Nc2ccc3c(c2)nc(C)n3C)CC1	-6	0	1	-4	6	0	.	.
O=S(=O)(/C=C/c1ccccc1)N1CCN(c2cccc(Cl)c2)CC1	4	-3	-7	-6	6	0	.	.
CCOC(=O)CCS(=O)(=O)c1ccc(-c2ccc(S(=O)(=O)CCC(=O)OCC)cc2)cc1	7	-14	0	31*	6	1	44*	49*
